Test results published in PMC4723301 (Experimental biology and medicine (Maywood, N.J.), 2015).

Tests used:
SQL-SAL [1] = assay: Urea secretion in efflux media of SQL-SAL devices
SQL-SAL [2] = assay: Albumin secretion in efflux media of SQL-SAL devices
hepatocytes [3] = assay: Apoptosis, cytochrome C biosensor in sentinel hepatocytes; format: cell-based, human; conditions: for Effect on hepatocellular apoptosis biosensor: 600 μM caffeine, 28 days
SQL-SAL [4] = assay: LDH leakage in efflux media of SQL-SAL devices; conditions: for Days with significant LDH release (p≤0.05): vs vehicle
[5] = tested on: collagen type 1, alpha 2 (COL1A2); assay: Indirect immunofluorescence of COL1A2 in SQL-SAL; format: cell-based, human; conditions: 30nM methotrexate, day 21, relative to vehicle control (p ≤ 0.05)
In short: (§1)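 Human liver model in a perfused microfluidic device: primary hepatocytes, EA.hy926, U937 and LX-2 cells, with the LX-2 cells in collagen. The LX-2 cells are transduced with pLVX-IRES-mito-mKate2 for identification. Perfusion at 5 µL/h with HMM plus 100 nM dexamethasone at 37℃, 5% CO2; test compound in 1% DMSO. On day 21, paraformaldehyde-fixed and stained by indirect immunofluorescence. Value is the ratio of average cellular antibody intensity in stellate versus non-stellate cells; equal-variance t-test.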

LX2 cultures = conditions: human
[6] = tested on: human alpha- smooth muscle actin (alpha-SMA); assay: Indirect immunofluorescence of alpha-SMA in SQL-SAL; format: cell-based
In short: as §1

LX-2 stellate cells = assay: LX-2 stellate cell migration in SQL-SAL; format: cell-based, human; conditions: 30 nM methotrexate, days 4 and 7, vs vehicle control (p ≤ 0.05)
hepatocytes [7] = assay: Hepatocyte area by HCA in SQL-SAL; conditions: 200 μM trovafloxacin (40 × Cmax) with 1 μg/mL LPS
hepatocytes [8] = assay: Bile; format: cell-based, human; conditions: 50 μM troglitazone, day 10 devices, 10-min intervals for 60 min, vs vehicle (1% DMSO)
[9] = Urea secretion in efflux media of SQL-SAL devices; conditions: human
SQL-SAL [10] = conditions: human, 180 μM
[11] = Albumin secretion in efflux media of SQL-SAL devices; conditions: human
hepatocytes [12] = assay: Mitochondrial-targeted ROS biosensor in sentinel hepatocytes; format: cell-based, human; conditions: troglitazone, measured over 24 h
SQL-SAL [13] = assay: SQL-SAL toxicity testing, overall response; conditions: 28μM troglitazone, over 21 days
Cyp 2C9 = Cyp 2C9 (Homo sapiens, UniProt P11712); conditions: 24 h, 10 μM
Chain of Cyp 2C9 (P11712 whole entry): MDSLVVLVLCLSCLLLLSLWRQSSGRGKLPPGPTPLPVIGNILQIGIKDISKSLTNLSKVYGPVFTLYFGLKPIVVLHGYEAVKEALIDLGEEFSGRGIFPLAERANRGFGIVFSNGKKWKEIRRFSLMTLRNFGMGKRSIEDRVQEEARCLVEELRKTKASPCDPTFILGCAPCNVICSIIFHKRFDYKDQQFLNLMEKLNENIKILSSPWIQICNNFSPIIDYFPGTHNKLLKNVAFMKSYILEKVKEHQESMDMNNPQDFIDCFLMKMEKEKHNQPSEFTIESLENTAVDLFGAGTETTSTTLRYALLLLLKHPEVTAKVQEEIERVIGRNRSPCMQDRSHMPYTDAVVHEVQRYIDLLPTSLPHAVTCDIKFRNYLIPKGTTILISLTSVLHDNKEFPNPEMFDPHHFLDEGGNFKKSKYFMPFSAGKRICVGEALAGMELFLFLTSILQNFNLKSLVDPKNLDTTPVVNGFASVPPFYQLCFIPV

[14] = 28 μM troglitazone versus caffeine control
[15] = 180 μM troglitazone, starting at day 1 of treatment

Compound: CS(=O)(=O)Nc1ccc([N+](=O)[O-])cc1Oc1ccccc1 [nimesulide]
- Change in urea (SQL-SAL [1]; 210 μM nimesulide (10 × Cmax)): decreases
- Change in albumin (SQL-SAL [2]; 210 μM nimesulide (10 × Cmax)): decreases
- Apoptotic hepatocytes (hepatocytes [3]; 210 μM nimesulide (10 × Cmax)): rapid increase
- Effect on LDH (SQL-SAL [4]; 210 μM nimesulide (10 × Cmax)): rapid release

Compound: CN(Cc1cnc2nc(N)nc(N)c2n1)c1ccc(C(=O)N[C@@H](CCC(=O)O)C(=O)O)cc1 [methotrexate]
- Expression of collagen, type 1, alpha 2 (COL1A2) in LX-2 stellate cells [5]: increased
- maximum tolerated concentration (LX2 cultures): 100 nM
- Expression of human alpha-SMA in LX-2 stellate cells ([6]; 30nM methotrexate, day 21, relative to vehicle control (p ≤ 0.05)): increased
- alpha-SMA expression in hepatocytes ([6]; methotrexate treatment): increased
- LX-2 stellate cells proximal to the hepatocyte layer (LX-2 stellate cells): significantly accumulate

Compound: N[C@@H]1[C@H]2CN(c3nc4c(cc3F)c(=O)c(C(=O)O)cn4-c3ccc(F)cc3F)C[C@@H]12 [trovafloxacin]
- Change in hepatocyte area (hepatocytes [7]): decrease in hepatocyte area
- LDH leakage (SQL-SAL [4]; 200 μM (40 × Cmax) trovafloxacin co-incubated with 1 μg/mL LPS, 3 and 5 days): Increased LDH leakage

Compound: Cn1c(=O)c2c(ncn2C)n(C)c1=O [caffeine]
- Effect on hepatocellular apoptosis biosensor (hepatocytes [3]): no appreciable effect
- Effect on hepatocellular apoptosis biosensor (hepatocytes [3]; listed as Caffeine): no significant effect

Compound: Cc1c(C)c2c(c(C)c1O)CCC(C)(COc1ccc(CC3SC(=O)NC3=O)cc1)O2 (stereo not shown) [troglitazone]
- CMFDA uptake and canalicular efflux (hepatocytes [8]): slower uptake and inhibition of efflux
- half-life at 28 μM [9]: ~288 h
- half-life at 180 μM [9]: ~72 h
- Change in urea (SQL-SAL [1]; [14]): gradual decrease
- Change in urea (SQL-SAL [1]; [15]): sharp decrease
- Days with significant decline in urea secretion (p ≤ 0.05) (SQL-SAL [1]; troglitazone 28 μM (4 × Cmax)): 4 to 28 days
- Days with significant decline in urea secretion (p ≤ 0.05) (SQL-SAL [1]; troglitazone 180μM (30 × Cmax)): 4 to 10 days
- Acute toxicity produced within (SQL-SAL [10]): 2 to 4 days
- half-life at 28 μM [11]: ~264 h
- half-life at 180 μM [11]: ~72 h
- Change in albumin (SQL-SAL [2]; [14]): gradual decrease
- Change in albumin (SQL-SAL [2]; [15]): sharp decrease
- Days with significant decline in albumin secretion (p≤ 0.05) (SQL-SAL [2]; troglitazone 28 μM (4 × Cmax)): 18 to 28 days
- Days with significant decline in albumin secretion (p≤ 0.05) (SQL-SAL [2]; troglitazone 180μM (30 × Cmax)): 4 to 10 days
- Induction of apoptosis (loss of mitochondrial cytochrome C biosensor intensity) began on day (hepatocytes [3]; 28 μM troglitazone): 10 days
- Induction of apoptosis (loss of mitochondrial cytochrome C biosensor intensity) began on day (hepatocytes [3]; 180 μM troglitazone): 1 days
- Days with significant levels (p ≤ 0.05) of apoptosis, cytochrome C biosensor (hepatocytes [3]; troglitazone 28 μM): 16 to 28 days
- Days with significant levels (p ≤ 0.05) of apoptosis, cytochrome C biosensor (hepatocytes [3]; troglitazone 180 μM): 1 to 15 days
- ROS, mitochondrial-targeted ROS biosensor (hepatocytes [12]): increase in ROS
- Overt cytotoxicity, measured as LDH release, delayed until day (SQL-SAL [4]; 28 μM (4 × Cmax) troglitazone, continuous perfusion, vs 600 μM caffeine): 13 days
- Overt cytotoxicity, measured as LDH release, found on day (SQL-SAL [4]; 180 μM (30 × Cmax) troglitazone, continuous perfusion, vs 600 μM caffeine): 4 days
- Peak LDH release (SQL-SAL [4]; troglitazone 180nM (30 × Cmax)): ~4 days
- Days with significant LDH release (p≤0.05) (SQL-SAL [4]; troglitazone 180nM (30 × Cmax)): 4 to 6 days
- Peak LDH loss (SQL-SAL [4]; troglitazone 28 μM (4 × Cmax)): ~13 days
- Days with significant LDH release (p≤0.05) (SQL-SAL [4]; troglitazone 28 μM (4 × Cmax)): 13 to 15 days
- Toxic response (SQL-SAL [13]): gradual and much delayed toxic response

Compound: O=C(O)Cc1ccccc1Nc1c(Cl)cccc1Cl [Diclofenac, diclofenac]
- Metabolite found in efflux media (AUC) (Cyp 2C9): 36943 ±28302
